Screening data (PubChem)
GASC1 inh: blocks human GASC-1 (KDM4C) demethylase activity | Q9H3R0 | GST-KDM4C 2-372, H3K9me3 peptide, LANCE TR-FRET | inhibition, % at 12.5 µM | actives 0.15% (n = 96,000) | AID 720574;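 active = mean replicate inhibition above about 25%, with at least 55% of replicates also reaching it, limit read from the data, passing the limit was not always enough; inconclusive = only one of those two conditions met; inactive = neither condition met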
Target sequence (Q9H3R0 2-372 limits assumed): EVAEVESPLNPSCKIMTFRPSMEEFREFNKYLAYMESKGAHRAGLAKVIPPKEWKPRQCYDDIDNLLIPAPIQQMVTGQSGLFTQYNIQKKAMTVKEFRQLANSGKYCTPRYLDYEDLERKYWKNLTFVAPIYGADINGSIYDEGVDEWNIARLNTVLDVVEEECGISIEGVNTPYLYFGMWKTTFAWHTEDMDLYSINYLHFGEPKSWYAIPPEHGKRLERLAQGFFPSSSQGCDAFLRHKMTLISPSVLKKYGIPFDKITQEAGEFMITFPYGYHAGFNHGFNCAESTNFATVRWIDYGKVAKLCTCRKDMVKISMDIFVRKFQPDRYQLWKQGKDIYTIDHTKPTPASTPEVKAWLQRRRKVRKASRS
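reagent = H3K9me3 peptide substrate, Fe(II), 2-oxoglutarate | system = GST-tagged GASC-1 (JMJD2C) catalytic fragment, aa 2-372 | amount = enzyme final amount 10 nM | read-out = Fall in 671/618 emission ratio as inhibition | medium = HEPES buffer, pH 7.5, plus ascorbate | schedule = 30 min reaction, 60 min detection, RT | measured by = LANCE TR-FRET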
Pf Dd2 growth: P. falciparum Dd2 growth inhibition | SYBR Green, 72 h; active compounds read low | activity change, % at 10 µM | actives 2.3% (n = 94,000) | AID 1159554; in the data active = activity change below about -80%; inconclusive = no clear call, values can overlap the other calls
IDH1 mut inh: blocks human IDH1 R132H reductase activity; inhibition, % at 10 µM; O75874; actives 0.18% (n = 70,000); diaphorase/resazurin fluorescence, 60 min; in the data active = inhibition above about 34%; inconclusive = no clear call, values can overlap the other calls; inactive = below about 11%;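 note: 0% = DMSO and 100% = no enzyme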
T cruzi growth-1: inhibitors of T. cruzi proliferation. actives 5.9% (n = 77,000). T. cruzi beta-gal in NIH3T3, GalScreen luminescence, 90 h. inhibition, % at 8.34 µM;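 active = mean inhibition above about 93%, with at least 55% of replicates each passing it, limit read from the data, passing the limit was not always enough; inconclusive = only one of those two conditions holds; inactive = neither condition holds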
T cruzi growth-2: blocks T. cruzi growth in NIH3T3 host cells; shares compounds with T cruzi growth-1; T. cruzi beta-gal in NIH3T3, GalScreen luminescence, 90 h; inhibition, % at 8.35 µM; actives 72% (n = 5,600); AID 651739;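 active = mean replicate inhibition above about 95% and at least 55% of replicates individually reaching it, limit read from the data; inconclusive = only one of the two criteria is met; inactive = neither criterion is met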
T cruzi growth-3: Trypanosoma cruzi proliferation inhibition; shares compounds with T cruzi growth-1; T. cruzi beta-gal in NIH3T3, GalScreen luminescence, 90 h; inhibition, % at 2.09 µM; actives 21% (n = 5,600); AID 651740;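 active = mean inhibition above about 95%, with at least 55% of replicates also reaching it, limit read from the data; inconclusive = meets just one of the two conditions; inactive = meets neither condition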;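 note: plate controls were neutral control median for no effect and positive control median for full effect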
3T3 cytotox: cytotoxicity in mouse NIH/3T3 fibroblasts; shares compounds with T cruzi growth-1; NIH/3T3 viability, CellTiter-Glo ATP luminescence, 90 h; cytotoxicity (signal decrease), % at 8.35 µM; actives 14% (n = 5,600); AID 651742;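 active = mean signal decrease across replicates above about 35% based on untreated-well scatter, with enough replicates individually passing, limit read from the data; inconclusive = no rule stated though some were filed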;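 note: 0% = median of neutral control wells and 100% = median of positive control wells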
NIH3T3 tox 2: kills mouse NIH/3T3 fibroblasts; shares compounds with T cruzi growth-1; NIH/3T3 viability, CellTiter-Glo ATP luminescence, 90 h; inhibition, % at 24.9 µM; actives 56% (n = 5,600); AID 651744;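 active = mean loss of cell viability signal at or above a set limit, and enough replicates individually reaching it; inconclusive = meets only the mean limit or only the replicate share; inactive = meets neither condition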;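 note: 0% = median of neutral control wells and 100% = median of positive control wells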
Active calls of the source: *; ? = inconclusive; / = no result shown. An excerpt weighted towards active compounds, which were near 5.8% of everything screened.

SMILES	GASC1 inh	Pf Dd2 growth	IDH1 mut inh	T cruzi growth-1	T cruzi growth-2	T cruzi growth-3	3T3 cytotox	NIH3T3 tox 2
CN1C(=O)c2cc(NC(=O)c3cnccn3)ccc2OC[C@H]2O[C@@H](CC(=O)N[C@H]3CCN(Cc4ccccc4)C3)CC[C@H]21	3.6	?	/	114.4*	104.1*	103.3*	-9.1	-10.3
C[C@@H]1CN([C@@H](C)CO)C(=O)c2cc(/C=C/c3ccccc3)cnc2O[C@H]1CN(C)Cc1ccncc1	-0.5	-27.3	0.6	120.0*	113.6*	92.1	22.4	18.8
COc1ccc(NC(=O)Nc2ccc3c(c2)C(=O)N([C@@H](C)CO)C[C@H](C)[C@H](CN(C)C(=O)Nc2ccc(C(F)(F)F)cc2)OCCCC[C@H](C)O3)cc1	1.9	-33.2	0.7	?	104.2*	111.5*	-18.6	1.8
Cc1ccc(OCC(=O)Nc2ccc3c(c2)oc2ccccc23)cc1[N+](=O)[O-]	/	/	0.3	/	/	/	/	/
O=C(C[C@H]1CC[C@H](NC(=O)C2CCOCC2)[C@@H](CO)O1)NCC1CC1	-0.3	6.8	/	/	/	/	/	/
COc1ccccc1CNC(=O)C[C@H]1C[C@H]2c3cc(NC(=O)CC4CC4)ccc3O[C@H]2[C@H](CO)O1	-0.4	-18.4	-0.1	-15.9	/	/	/	/
C[C@H]1CN([C@@H](C)CO)C(=O)Cc2cc(NC(=O)Nc3ccc4c(c3)OCO4)ccc2O[C@H]1CN(C)CC1CCCCC1	1.6	8.4	2.9	36.1	/	/	/	/
Cc1noc(C)c1S(=O)(=O)N(C)C[C@H]1Oc2ccc(N(C)C)cc2CC(=O)N([C@H](C)CO)C[C@H]1C	2.8	-56.1	-2.8	26.4	/	/	/	/
C[C@@H]1CN([C@@H](C)CO)C(=O)Cc2cc(NC(=O)Cc3cn(C)c4ccccc34)ccc2O[C@H]1CN(C)CC1CCCCC1	-1.3	-63.2	-0.3	17.5	/	/	/	/
Cc1ccc(S(=O)(=O)Nc2cccc3c2O[C@@H](CN(C)Cc2ccc(C(F)(F)F)cc2)[C@@H](C)CN([C@H](C)CO)C3=O)cc1	-1.2	-12.8	1.5	102.3*	108.6*	68.3	29.5	87.0*
O=C(Nc1ccc(F)cc1)N1CCCCN2[C@H](CO)[C@H](c3ccc(-c4cccc(F)c4)cc3)[C@@H]2C1	-3.4	-3.1	/	117.8*	108.2*	85.1	16.7	71.8*
CN1c2ccc(-c3ccc(F)cc3)cc2[C@@H]2[C@@H](CCN2C(=O)Cc2cccnc2)[C@@H]1CO	-0.1	-62.6	/	?	106.4*	62.3	-13.4	-6.3
COc1ccc(NC(=O)N(C)C[C@@H]2Oc3cc(-c4ccc(C)cc4)ccc3S(=O)(=O)N([C@H](C)CO)C[C@H]2C)cc1	0.1	-89.2*	0.1	108.0*	105.5*	48.8	10.1	25.6*
CNC[C@H]1OCCCC[C@H](C)Oc2ccc(NS(=O)(=O)c3ccc(C)cc3)cc2C(=O)N([C@@H](C)CO)C[C@@H]1C	6.9	-7.9	6.3	102.2*	-10.1	-12.3	1.1	11.2
O=c1cc(-c2ccc(O)cc2)oc2cc(O[C@@H]3O[C@H](CO)[C@@H](O)[C@H](O)[C@H]3O[C@H]3OC[C@](O)(CO)[C@H]3O)ccc12	/	/	-0.4	/	/	/	/	/
C[C@H](CO)N1C[C@H](C)[C@@H](CN(C)C(=O)Nc2cccc3ccccc23)OCCCC[C@H](C)Oc2ccc(NC(=O)c3ccccc3)cc2C1=O	-2.2	-5.9	/	68.9	/	/	/	/
C[C@H]1CN([C@@H](C)CO)C(=O)c2cc(C#Cc3ccccc3F)cnc2O[C@@H]1CN(C)C(=O)C1CCC1	-0.3	-52.6	0.2	97.2*	103.7*	44.1	30.4	45.3*
Cc1ccccc1S(=O)(=O)N1CC[C@@H]2[C@H](CO)Nc3ccc(-c4cccc(C#N)c4)cc3[C@@H]21	-0.9	-4.8	/	16.8	/	/	/	/
C[C@H]1CN([C@@H](C)CO)S(=O)(=O)c2ccc(C3=CCCCC3)cc2O[C@@H]1CN(C)C(=O)Cc1ccncc1	2.8	-79.9	13.7	107.0*	105.4*	68.4	8.0	11.1
COCC(=O)N1CC[C@@H]2[C@H]1c1cc(-c3cccc(OC)c3)ccc1N(C)[C@H]2CO	2.9	-5.6	/	95.9*	103.4*	106.0*	-23.7	-38.4
O=C(c1ccccc1)N1CC[C@@H]2[C@H]1c1cc(-c3ccccc3F)ccc1N[C@@H]2CO	8.2	-25.7	/	109.9*	99.8*	83.1	20.8	30.4*
C[C@@H]1CN([C@@H](C)CO)S(=O)(=O)c2ccc(C#CC(C)(C)O)cc2O[C@@H]1CN(C)C(=O)C1CCCCC1	-0.4	13.5	4.8	47.5	/	/	/	/
C[C@H](CO)N1C[C@H](C)[C@H](CN(C)C(=O)Nc2ccc(C(F)(F)F)cc2)Oc2ccc(NC(=O)C3CCCCC3)cc2C1=O	-3.4	-68.6	1.3	?	100.4*	32.8	43.8*	51.5*
